Assay results as given in ChEMBL document CHEMBL4811236, “New class of hantaan virus inhibitors based on conjugation of the isoindole fragment to (+)-camphor or (-)-fenchone hydrazonesv” (Bioorg Med Chem Lett, 2021).

Legend:
[1] = Selective index, ratio of CC50 for HEK293T cells to IC50 for antiviral activity against pseudotyped recombinant vesicular stomatitis virus delta G Gn-Gc infected HEK293T cells; type: toxicity; settings: human, read-out: Ratio CC50/IC50
How it was run: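 Selectivity index was calculated as CC50 (HEK293T, 72 h exposure) divided by IC50 against rVSV-ΔG-Gn-Gc pseudovirus in HEK293T cells.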

[2] = tested on: Orthohantavirus hantanense; assay: Antiviral activity against Hantaan 76-118 pseudovirus infected in MDCK cells assessed as reduction in virus replication incubated for 48 hrs by luminescence assay; type: functional, organism-based
[3] = Cytotoxicity against MDCK cells by MTT assay; type: cell-based, Canis lupus familiaris; settings: dog
[4] = Cytotoxicity against human HEK293T cells measured after 72 hrs by MTT assay; type: cell-based, HEK-293T
How it was run: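 HEK293T cells were exposed to compounds for 72 h. CC50 was the concentration causing 50% cell death, reported as M ± I95, n = 3.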

[5] = Selective index, ratio of CC50 for MDCK cells to IC50 for Hantaan 76-118; type: toxicity; settings: dog, read-out: Ratio CC50/IC50
[6] = tested on: Vesicular stomatitis virus; assay: Antiviral activity against pseudotyped recombinant vesicular stomatitis virus delta G Gn-Gc infected HEK293T cells assessed as reduction in virus replication incubated for 48 hrs by luminescence assay; type: functional, organism-based; settings: HEK-293T
How it was run: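 Gn-Gc-pseudotyped VSV-ΔG particles were made by transfecting HEK293T cells with a Hantaan 76–118 Gn-Gc plasmid, adding VSV-ΔG-G after 48 h, and harvesting the supernatant 48 h later. Pseudovirus (500,000 RLU) was preincubated with a range of compound concentrations for 1 h, then a HEK293T cell suspension was added. IC50 reported as M ± I95, n = 3.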

[7] = tested on: Orthohantavirus hantanense; assay: Antiviral activity against HTNV strain 76-118 infected african green monkey Vero E6 cells measured after 3 days by plaque-formation assay; type: functional, organism-based; settings: 76-118, Vero C1008, 72 h
[8] = Orthohantavirus hantanense, 76-118, MDCK, 48 h, read-out: IC50

Row | SMILES | selectivity ratio [1] | IC50 [2, 8] [µM] | CC50 at 336 h [3] [µM] | CC50 at 72 h [4] [µM] | selectivity ratio [5] | IC50 [6] [µM] | IC50 ([2]; mdck) | EC50 [7] [µM]
1 | CSc1nc2[nH]nc([N+](=O)[O-])c(=O)n2n1 | 4 | 14 | 368 | 1510 | 26 | 408 |  | 
2 | CC1(C)[C@@H]2CC[C@@]1(C)/C(=N/NC(=O)c1ccccc1)C2 |  |  | > 150 | 1100 |  | 780 | Not Active | 
3 | CC1(C)[C@@H]2CC[C@@]1(C)/C(=N/NC(=O)c1cccc3c1C(=O)N(Cc1ccccc1)C3)C2 |  |  | > 300 |  |  |  | Not Active | 
4 | O=c1c2ncn([C@@H]3O[C@H](CO)[C@@H](O)[C@H]3O)c2ncn1-c1cccc(F)c1 |  |  |  |  |  |  |  | 94
5 | CCN1CC23C=CC(O2)C(C(=O)N/N=C2\C[C@H]4CC[C@]2(C)C4(C)C)C3C1=O (mixture of isomers) |  |  | 250 | 1070 |  | 790 | Not Active | 
6 | CC12C=CC3(CN(Cc4ccccc4)C(=O)C3C1C(=O)N/N=C1\C[C@H]3CC[C@]1(C)C3(C)C)O2 (mixture of isomers) | 2 | 33 | 245 | 335 | 7 | 147 |  | 
7 | COCCN1CC23C=CC(O2)C(C(=O)N/N=C2\C[C@H]4CC[C@]2(C)C4(C)C)C3C1=O (mixture of isomers) |  |  | 250 | 1030 |  | > 800 | Not Active | 
8 | CC12C=CC3(CN(c4ccccc4)C(=O)C3C1C(=O)N/N=C1\C[C@H]3CC[C@]1(C)C3(C)C)O2 (mixture of isomers) | 4 | 14 | 142 | 448 | 10 | 96 |  | 
9 | COc1ccc(N2CC34C=CC(C)(O3)C(C(=O)N/N=C3\C[C@H]5CC[C@]3(C)C5(C)C)C4C2=O)cc1 (mixture of isomers) |  | 19 | 120 |  | 6 |  |  | 
10 | CC1(C)[C@@H]2CC[C@@]1(C)/C(=N/NC(=O)C1C3C=CC4(CN(Cc5ccccc5)C(=O)C14)O3)C2 (mixture of isomers) |  |  | 250 | 860 |  | 750 | Not Active | 
11 | COc1ccc(N2CC34C=CC(C)(O3)C(C(=O)N/N=C3\C(C)(C)[C@H]5CC[C@]3(C)C5)C4C2=O)cc1 (mixture of isomers) | 2 | 30 | 292 | 152 | 9 | 74 |  | 
12 | CC12C=CC3(CN(c4ccc(Br)cc4)C(=O)C3C1C(=O)N/N=C1\C[C@H]3CC[C@]1(C)C3(C)C)O2 (mixture of isomers) |  |  | 78 | 175 |  | 120 | Not Active | 
13 | CC12C=CC3(CN(c4ccccc4)C(=O)C3C1C(=O)N/N=C1\CC3CCC1C3)O2 (mixture of isomers) |  | 28 | 269 |  | 9 |  |  | 
14 | CCC12C=CC3(CN(c4ccccc4)C(=O)C3C1C(=O)N/N=C1\C(C)(C)[C@H]3CC[C@]1(C)C3)O2 (mixture of isomers) |  | 40 | 120 |  | 3 |  |  | 
15 | CC12C=CC3(CN(c4ccc(Br)cc4)C(=O)C3C1C(=O)N/N=C1\C(C)(C)[C@H]3CC[C@]1(C)C3)O2 (mixture of isomers) |  |  | 80 | 78 |  | 65 | Not Active | 
16 | CC12C=CC3(CN(CCc4ccccc4)C(=O)C3C1C(=O)N/N=C1\C[C@H]3CC[C@]1(C)C3(C)C)O2 (mixture of isomers) | 3 | 42 | 195 | 216 | 4 | 69 |  | 
17 | CCCCN1CC23C=CC(C)(O2)C(C(=O)N/N=C2\C[C@H]4CC[C@]2(C)C4(C)C)C3C1=O (mixture of isomers) |  | 26 | 246 |  | 9 |  |  | 
18 | CC1(C)[C@@H]2CC[C@@]1(C)/C(=N/NC(=O)C1C3OC4(CN(c5ccccc5)C(=O)C14)C1OC31)C2 (mixture of isomers) | 5 | 37 | 195 | 1040 | 5 | 195 |  | 
19 | CC12CCC3(CN(c4ccccc4)C(=O)C3C1C(=O)N/N=C1\C[C@H]3CC[C@]1(C)C3(C)C)O2 (mixture of isomers) | 3 | 20 | 130 | 1450 | 6 | 375 |  | 
20 | CC12C=CC3(CN(c4ccccc4)C(=O)C3C1C(=O)N/N=C1\C(C)(C)[C@H]3CC[C@]1(C)C3)O2 (mixture of isomers) | 3 | 7.6 | 1060 | 1180 | 140 | 431 |  | 
21 | CC(C)N1CC23C=CC(C)(O2)C(C(=O)N/N=C2\C[C@H]4CC[C@]2(C)C4(C)C)C3C1=O (mixture of isomers) | 5 | 92 | 250 | > 2500 | 3 | 468 |  | 
22 | NC(=O)c1ncn([C@@H]2O[C@H](CO)[C@@H](O)[C@H]2O)n1 [RIBAVIRIN] |  |  | 20 |  |  |  | Not Active | 
